A selection: hits, their analogues and other compounds. The true share with any hit is near 2.2%.
PMI activator: activators of human PMI, primary screen, biochemical, fluorescence intensity, near-Km mannose 6-phosphate | Mannose-6-phosphate isomerase (Homo sapiens), P34949 | purified human PMI, coupled resazurin fluorescence, 20 min; hits give high values; 1 = vehicle control, 0 substrate-free wells | activation factor at 20 µM | 190,000 compounds, 0.005% hits;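 active = activation factor of 2 or more at 20 µM, relative to plate controls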
Target sequence (P34949 whole entry, looked up): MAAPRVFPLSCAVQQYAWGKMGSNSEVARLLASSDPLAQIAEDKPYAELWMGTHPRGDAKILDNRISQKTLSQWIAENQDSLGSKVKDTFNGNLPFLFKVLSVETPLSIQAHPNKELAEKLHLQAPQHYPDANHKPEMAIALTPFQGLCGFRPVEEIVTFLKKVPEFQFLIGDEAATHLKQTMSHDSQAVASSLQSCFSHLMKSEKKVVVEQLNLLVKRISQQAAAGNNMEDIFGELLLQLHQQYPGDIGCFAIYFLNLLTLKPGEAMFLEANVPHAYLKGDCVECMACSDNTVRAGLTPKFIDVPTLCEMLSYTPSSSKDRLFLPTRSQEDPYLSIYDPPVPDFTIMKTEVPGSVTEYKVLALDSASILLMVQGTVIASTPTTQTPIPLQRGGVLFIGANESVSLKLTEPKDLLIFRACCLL
Diaph inh CS: diaphorase inhibitors and chemical oxidizers, primary screen, counter-screen for diaphorase-coupled primary assays, biochemical, uHTS, resorufin fluorescence. diaphorase resazurin-to-resorufin fluorescence, NADH, 16 min; bacterial (C. kluyveri) enzyme, not human. inhibition, % at 20 µM. 190,000 compounds, 0.69% hits;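 active = primary screen inhibition at 20 µM above a set limit, cut at about 50% in these data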;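 note: plate controls were DMSO with full reaction for no effect and wells lacking NADH for full effect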
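controls = No-NADH positive control and DMSO neutral control | system = Clostridium kluyveri diaphorase enzyme | timing = reaction incubation of 16 min at room temperature | signal = resorufin fluorescence 544/590 nm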
ROMK mod: ROMK potassium channel modulators, primary screen, cell-based, thallium flux, MLSMR library; ATP-sensitive inward rectifier potassium channel 1 (Homo sapiens), P48048; 130,000 compounds, 2% hits; Tet-inducible ROMK, thallium flux fluorescence; actives lie on both sides; B-score at 10 µM; AID 1918, 2009;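 active = signal ratio slope over the read window, or its plate-corrected B-score, at least 3 SD from the plate mean, either direction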;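 note: B-score of the F/F0 ratio slope over 7 to 12 s after thallium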
Diaph act CS: compounds boosting diaphorase resazurin reduction – biochemical, uHTS, resorufin fluorescence, counter-screen for diaphorase-coupled primary assays, primary screen; Diaphorase/resazurin coupled assay, 16 min; hits give high values; 1 = vehicle wells, 0 = NADH-free wells; activation factor at 20 µM; 190,000 compounds, 0.005% hits; AID 1229, 2008;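 active = diaphorase activity raised at least twofold by the compound at 20 µM; inactive = activation factor below 2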
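Measured by – red resorufin fluorescence at 544/590 nm excitation/emission · Test system – Clostridium kluyveri diaphorase, purified enzyme · Incubation – reaction time 16 min, room temperature · Buffer or medium – 50 mM HEPES pH 7.4 with 4.542 mM MgCl2, 0.005% Tween 20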
PMI act hi M6P: human PMI activators, high substrate, primary screen, biochemical, fluorescence intensity, near-saturating mannose 6-phosphate | Mannose-6-phosphate isomerase (Homo sapiens), P34949 | coupled PMI enzyme assay, resazurin fluorescence, 20 min; hits give high values; 1 = untreated enzyme, 0 = substrate-free blank | activation factor at 20 µM | 190,000 compounds, 0.34% hits;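 active = activation factor of 2 or more at 20 µM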
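Test system: Human PMI in coupled enzyme assay | Input: 15 ng/mL PMI | Medium: HEPES-buffered pH 7.4 with magnesium and detergent | Compound: One concentration, 20 µM, in 1% DMSO | Incubation: Enzyme reaction with compound 20 min at room temperature | Detection: Diaphorase-driven resazurin-to-resorufin fluorescence, excitation 544, emission 590 nm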
G6PDH counter: L. mesenteroides G6PDH inhibitors, counter-screen for G6PDH-coupled screening assays, biochemical, Leuconostoc mesenteroides enzyme; glucose-6-phosphate dehydrogenase [Leuconostoc mesenteroides]; Purified L. mesenteroides G6PDH, diaphorase/resazurin coupled fluorescence, 45 min; inhibition, % at 5 µM; 200,000 compounds, 0.12% hits; AID 1020, 2008; in the data active = inhibition above about 50%
ROMK retest: ROMK channel modulator hit retest, confirmation, cell-based, thallium flux, duplicate, resupplied hits; shares compounds with ROMK mod; fluorescence ratio; hits give low values; normalized thallium flux (F/F0 slope) at 10 µM; 3,000 compounds, 54% hits; AID 1917, 2009;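 active = Flux at 10 µM at least 3 SD below or above vehicle control mean in one or both replicates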
Starred values were filed as active, the others as inactive; ? = inconclusive; / = no result given.

SMILES	PMI activator	Diaph inh CS	ROMK mod	Diaph act CS	PMI act hi M6P	G6PDH counter	ROMK retest
COc1cc(CC(=O)OCC(=O)Nc2ccc3c(c2)OCO3)cc(OC)c1OC	1.1	-8	0.072	1.1	1	4	/
Cc1noc(C)c1COC(=O)c1cccc(N(C)C)c1	1	16	-1.3	0.8	0.9	4	/
Cc1ccc(C)c(Nc2nc3nonc3nc2N2CCOCC2)c1	1	9	-3.5*	0.9	1	4	?
Cc1ccccc1OCc1n(CC(=O)OC2CC(C)CCC2C(C)C)c2ccccc2[n+]1C (centres undefined)	1.1	-24	/	1.2	1.1	2	0.042*
O=C(NCC(c1cccs1)N1CCOCC1)c1ccccc1NS(=O)(=O)c1cc([N+](=O)[O-])ccc1Cl (centres undefined)	1	14	/	0.9	1.2	-2	0.068*
COCCCNC(=O)CN(c1cc(Cl)ccc1OC)S(C)(=O)=O	1.1	-14	0.78	1.1	1.1	14	/
CC(C)(C)NC(=O)CN(Cc1cccs1)C(=O)C1COc2ccccc2O1 (centres undefined)	0.8	6	/	0.9	0.9	5	/
CCOC(=O)c1cnc(-n2nc(C)cc2C)nc1NC1CCCCC1	0.9	-1	-4.7*	1	1	3	0.056*
Cc1noc(C)c1CSCC(=O)N1CCN(c2ccc([N+](=O)[O-])cc2)CC1	1	5	-4.3*	0.9	1	6	0.042*
Cc1ccc(C)c(SCC(=O)Nc2cccc(S(=O)(=O)NC3=NCCCCC3)c2)c1	0.9	31	-0.37	0.7	0.8	-3	/
CCOC(=O)N1CCN(C(=O)CN(Cc2ccccc2)S(C)(=O)=O)CC1	0.9	13	0.78	0.9	0.9	3	/
CCCCCn1c(=N)n(CC(O)COc2ccccc2OC)c2ccccc21 (centres undefined)	0.9	12	/	0.9	0.9	6	0.048*
CC(/C=C1\SC(=S)N(CCCC(=O)Nc2ccc(C(=O)O)cc2)C1=O)=C\c1ccccc1	0.9	19	-2.8*	0.8	1	6	0.058*
O=P(c1ccccc1)(c1ccccc1)C(O)c1ccco1 (centres undefined)	1	6	2.2*	0.9	1	7	0.084
O=C(CSc1nc2ccccc2n1Cc1ccc(Cl)cc1)N/N=C/c1ccc(C(=O)O)cc1	1	25	0.4	0.8	1	-10	/
Cc1c(C(=O)O)cccc1-c1ccc(/C=N/Nc2ccc(Br)cc2)o1	1.6	16	1.7*	0.8	2.2*	5	0.1*
COc1ccccc1CN(Cc1cc2cc(C)cc(C)c2[nH]c1=O)Cc1nnnn1CC1CCCO1 (centres undefined)	1	26	-4.1*	0.7	0.9	9	0.066*
CCN1CCc2c(sc(N)c2C#N)C1	1	11	1.4	0.9	1.1	-21	/
CC(C)(C)C(=O)NNC(=O)c1cc(C(C)(C)C)nn1Cc1ccccc1	/	/	-0.35	/	/	/	/
CC1(C)C(=O)OC(/C=C/c2cccc([N+](=O)[O-])c2)C(C)(C)C1=O (centres undefined)	/	/	0.38	/	/	/	/
Cc1c(NC(=O)/C(C#N)=C/c2ccccc2)c(=O)n(-c2ccccc2)n1C	1	4	-2.9*	1	0.9	7	0.051*
COc1cc2c(cc1OC)CN(C(=O)c1ccc3nc[nH]c3c1)CC2	1.1	-5	3.4*	1	1	-4	0.084
O=C(Nc1ncn[nH]1)c1cc(S(=O)(=O)Nc2ccc(Cl)cc2)ccc1Cl	1.1	10	0.04	0.9	1	9	/
NNC(=O)c1cc2c(N3CCC(Cc4ccccc4)CC3)ncnc2s1	1.2	11	-4.5*	0.9	1.1	-5	0.073
OC1(c2ccccc2)CCN(Cc2ccccc2)C2CCCCC21 (centres undefined)	0.9	10	-4.5*	0.9	1.1	2	0.067*
SMILES	PMI activator	Diaph inh CS	ROMK mod	Diaph act CS	PMI act hi M6P	G6PDH counter	ROMK retest
CCC(=O)N1CCN(c2ccccc2NC(=O)COc2cc(C)ccc2C(C)C)CC1	0.8	19	-3.5*	0.8	0.9	0	0.066*
CC1=NOC(=O)/C1=C\c1ccc(-c2ccc(Br)cc2C(=O)O)o1	1.4	-2	0.63	1	1.5	0	/
O=C(O)c1ccccc1Nc1ccccc1C(=O)O	1	12	/	0.9	1	6	/
CCN(CCNC(=O)C1CCCN(Cc2nc(-c3ccc(OC)cc3)oc2C)C1)c1ccccc1 (centres undefined)	0.9	5	-3.9*	1	0.9	-7	0.059*
COCCN(Cc1cc2c(C)cc(C)cc2nc1Cl)C(=O)c1ccccc1F	0.9	20	-0.78	0.8	0.8	2	/
CCOC(=O)C1=C(C)OC(N)=C(C#N)C1c1ccc(C)s1 (centres undefined)	0.9	8	3.2*	0.9	0.8	3	0.064*
Cc1nc2cc(Cl)c(Cl)cc2n1CCCO	/	/	0.0075	/	/	/	/
COc1ccc(/C=C/CN2CCN(Cc3ccc(F)cc3)C(CCO)C2)cc1 (centres undefined)	0.9	11	-1.6	0.9	0.9	6	/
CCC(NC(=O)Nc1nnc(C(F)(F)F)s1)(C(F)(F)F)C(F)(F)F	1.1	17	-5.8*	0.8	1	13	0.062*
NC(=S)n1[nH]c(-c2ccc([N+](=O)[O-])cc2)c(N=Nc2ccccc2[N+](=O)[O-])c1=O	1.2	27	2	0.7	1.1	8	/
CCOc1ccc(CN(C)C(=O)CCl)cc1	1.1	11	0.75	0.9	1	7	/
CC(=O)Nc1cccc(C(=O)/C=C/c2ccc(F)cc2)c1	1	8	-3.7*	0.9	1	-5	0.053*
COc1cccc2sc(Nc3nnc(-c4ccc(F)cc4)o3)nc12	0.9	7	/	0.9	1	-71	0.17*
CC(C)C[C@H](N)c1cn([C@@H](CCCCN)C(=O)N2CCNCC2)nn1	1.1	-5	/	1	1.1	8	/
